Assay results collected from several papers.
Compare with care: the assays were run in different laboratories.
Read-out: cell growth or viability

| Structure (SMILES) | cell line | test | conditions | endpoint | value |
| --- | --- | --- | --- | --- | --- |
| Cc1ccc2c(-c3cc4c(CN5CCN(Cc6ccccn6)CC5)cnc(C)c4o3)cc(=O)oc2c1 | NCI-H1975 | MTT | 72 h | IC50 | 32100 nM |
| O=C(c1ccc(Oc2ccc(OCc3ccccc3)cc2)c([N+](=O)[O-])c1)C(Cl)Cl | NCI-H1975 | MTT | 2.5 µM | inhibition | 95.2% |
| COc1cc2c3c(n(CCCNCCO)c(=O)c2cc1OC)-c1nc2c(cc1C3=O)OCO2 | SF-539 | SRB | 48 h | GI50 | 1000 nM |
| COc1cccc2c1C(=O)c1c(O)c3c(c(O)c1C2=O)C[C@@](O)(C(=O)CO)C[C@@H]3O[C@H]1C[C@H](N)[C@H](O)[C@H](C)O1 | HEK293 | MTT | 72 h | IC50 | 60 nM |
| C=CC(=O)N1CCC([C@@H]2CCNc3c(C(N)=O)c(-c4ccc(Oc5ccccc5)cc4)nn32)CC1 | TMD8 |  | 6 days | IC50 | 0.7 nM |
| C=CC(=O)NC1CCN(c2ncc3ncnc(Nc4ccc(Oc5ccc6c(c5)ncn6C)c(C)c4)c3n2)CC1 | SUM-159-PT |  |  | EC50 | 334 nM |
| Cc1ncc(CN2CCN(Cc3ccccn3)CC2)c2cc(C(=O)c3ccc4c(c3)OCCO4)oc12 | NCI-H1975 | MTT | 72 h | IC50 | 38800 nM |
| C=C(F)C(=O)N1CCN(c2nc(OC[C@@H]3CCCN3C)nc3c2CCN(c2cccc4cccc(Cl)c24)C3)C[C@@H]1CC#N | SW1463 | ATP luminescence |  | IC50 | 367 nM |
| CC1(C)CCC(CN2CCN(c3ccc(C(=O)NS(=O)(=O)c4ccc(NCC5CCOCC5)c([N+](=O)[O-])c4)c(Oc4cnc5[nH]ccc5c4)c3)CC2)=C(c2ccc(Cl)cc2)C1 | Rec1 | ATP luminescence | 48 h | IC50 | 489 nM |
| CC(C)Oc1ccc(S(=O)(=O)c2ccc(Oc3cc(OCC(N)=O)c(C(=O)C(Cl)Cl)cc3[N+](=O)[O-])cc2)cc1 | NCI-H1975 | MTT | 72 h | IC50 | 300 nM |
| O=C(NO)c1ccc(CNc2nc3cccc(-c4ccc5c(c4)OCO5)n3n2)cc1 | SF-539 | SRB |  | GI50 | 600 nM |
| O=C1c2ccccc2C(=O)c2c(Oc3ccc(C(=O)C(Cl)Cl)cc3[N+](=O)[O-])cccc21 | NCI-H1975 | MTT | 2.5 µM | inhibition | 97.1% |
| CC1(CN)CCN(c2cnc3c(Sc4ccncc4Cl)n[nH]c3n2)CC1 | NCI-H1975 |  | 96 h | IC50 | 6680 nM |
| C=CC(=O)Nc1cc(Nc2nccc(-c3cn(C)c4ccccc34)n2)c(OC)cc1N(C)CCN(C)C | NCI-H1975 | MTT | 72 h | IC50 | 29500 nM |
| NC(=O)COc1ccc(C(=O)C(Cl)Cl)cc1[N+](=O)[O-] | NCI-H1975 | MTT | 2.5 µM | inhibition | 26.3% |
| Cc1ccc2c(-c3cc4c(CNCc5cccnc5)cnc(C)c4o3)cc(=O)oc2c1C | NCI-H1975 | MTT | 72 h | IC50 | 43900 nM |
| C=CC(=O)N1CCN(c2nc(=O)n(-c3c(C)ccnc3C(C)C)c3nc(-c4c(O)cccc4F)c(F)cc23)[C@@H](C)C1 | SW1463 | ATP luminescence |  | IC50 | 132 nM |
